Measurements collected from several papers.
Lines come from different studies, so protocols differ.
PPO3: PPO3 (Agaricus bisporus, UniProt C7FF04)
HTR2A: 5-hydroxytryptamine receptor 2A (HTR2A, Homo sapiens, UniProt P28223)
HDAC2: Histone deacetylase 2 (HDAC2, Homo sapiens, UniProt Q92769)

SMILES	target	observed	mode	method	IC50
CCc1c(C)nc(-c2ccc(Cl)s2)nc1Nc1ccc(CC(=O)O)cc1	cGMP-specific 3',5'-cyclic phosphodiesterase (PDE5A, Homo sapiens, UniProt O76074)	enzyme activity	inhibitor	FP	~154 µM
C=CC(=O)N1CCCN(C(=O)c2cc(Sc3cnc(NC(=O)C4CC4)s3)c(C)cc2OC)C[C@H]1C	Tyrosine-protein kinase TXK (TXK, Homo sapiens, UniProt P42681)	enzyme activity	inhibitor	–	0.261 µM
CN(C)C(=O)c1cc2cnc(Nc3ccc(N4CCNCC4)cn3)nc2n1C1CCCC1	3',5'-cyclic-AMP phosphodiesterase 4A (PDE4A, Homo sapiens, UniProt P27815)	enzyme activity	inhibitor	TR-FRET	0.25 µM
Nc1nc(-c2ccc(Br)cc2)cc(-c2ccc(-c3cc(-c4ccc(Br)cc4)nc(N)n3)cc2)n1	PPO3	enzyme activity	inhibitor	absorbance	40.9 µM
O=C(c1cc(C2CCNC2)[nH]n1)N1CCC(c2cccc(Cl)c2)C1 (stereo not drawn)	HTR2A	calcium signal	antagonist	–	19.3 µM
O=C1CC[C@H](N2Cc3cc(N4CCN(CC5CCN(c6ccc([C@@H]7c8ccc(O)cc8CC[C@@H]7c7ccccc7)cc6)CC5)CC4)ccc3C2=O)C(=O)N1	Kappa-type opioid receptor (OPRK1, Homo sapiens, UniProt P41145)	ligand displacement	–	radioligand	0.25 µM
Nc1ccc(-c2cc(-c3ccc(-c4cc(-c5ccc(N)cc5)nc(N)n4)cc3)nc(N)n2)cc1	PPO3	enzyme activity	inhibitor	absorbance	12.4 µM
O=C(NO)c1cncc(OS(=O)(=O)Oc2ccc(C(F)(F)F)cc2)c1	HDAC2	enzyme activity	inhibitor	fluorescence	5.61 µM
NCC1Cc2cc(F)ccc2N(C(=O)Cc2cc(F)ccc2Br)C1 (stereo not drawn)	HTR2A	calcium signal	antagonist	–	1.16 µM
Nc1nc(-c2ccc(I)cc2)cc(-c2ccc(-c3cc(-c4ccc(I)cc4)nc(N)n3)cc2)n1	PPO3	enzyme activity	inhibitor	absorbance	30.6 µM
c1ccc(O[C@H]2CCN(Cc3ccc(-c4ccn[nH]4)o3)C2)cc1	HTR2A	calcium signal	antagonist	–	5.2 µM
O=C(/C=C/c1cccc(OS(=O)(=O)Oc2ccc(C(F)(F)F)cc2)c1)NO	HDAC2	enzyme activity	inhibitor	fluorescence	0.45 µM
